PubChem BioAssay AID540295 (The Scripps Research Institute Molecular Screening Center, 2011)
Out of some 360,000 compounds screened, about 1,700 (0.47%) were called active.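 How the source made its calls: active means inhibition above its plate's cutoff, the mean of tested wells on that plate plus 3 SD (cut at about 29% in these data); inactive means the rest.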 For the sample, actives were picked, then their nearest neighbours and some compounds at random.

target: Melanocortin receptor 4 (Homo sapiens) (UniProt P32245); experiment: MC4R antagonists of cAMP signaling, primary screen, cell-based, TR-FRET, antagonist arm of biased-ligand search (AID 540295); conditions: MC4R-expressing cells, MTII-stimulated cAMP, LANCE TR-FRET; at 6.5 µM; active compounds read high;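 further: 0% = Melanotan II alone and 100% = Melanotan II plus saturating MCL0020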
In short: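 System: U2OS cells stably expressing human melanocortin 4 receptor (MC4R). Reagent: Melanotan II challenge after compound preincubation. Doses: 6.5 µM. Times: 30-min compound, 1-h challenge, 1-h detection, room temperature. Measured by: TR-FRET with Eu-cAMP and labeled anti-cAMP, 671 nm. Replicates: singlicate.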

Sequence of Melanocortin receptor 4 (Homo sapiens) (P32245 whole entry, looked up): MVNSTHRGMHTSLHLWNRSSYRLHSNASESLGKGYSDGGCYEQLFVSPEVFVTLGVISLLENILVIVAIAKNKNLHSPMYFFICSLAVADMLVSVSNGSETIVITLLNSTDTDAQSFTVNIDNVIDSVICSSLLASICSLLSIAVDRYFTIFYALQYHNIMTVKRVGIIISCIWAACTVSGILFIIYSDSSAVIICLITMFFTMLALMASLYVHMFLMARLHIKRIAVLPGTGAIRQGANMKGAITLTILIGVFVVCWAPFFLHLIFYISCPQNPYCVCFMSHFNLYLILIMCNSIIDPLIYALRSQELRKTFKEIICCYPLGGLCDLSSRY

Structure (SMILES) | inhibition
COc1ccc(NC(=O)C2Cc3c(-c4ccc5c(c4)OCO5)ccnc3O2)cn1 (stereo not given) | -23.9% (inactive)
Cc1ccccc1N1CC(C(=O)Nc2ccc3c(c2)OCO3)CC1=O (stereo not given) | 8.22% (inactive)
Cc1ccc(NC(=O)C2CC2c2ccccc2)cc1 (stereo not given) | 0.14% (inactive)
Cc1ccc(C)c(S(=O)(=O)N2CCN(CC(=O)Nc3ccc([N+](=O)[O-])cc3)CC2)c1 | 34.2% (active)
CCN(CCCNC(=O)C1CCN(S(=O)(=O)c2cnc[nH]2)CC1)c1ccccc1 | 17.3% (inactive)
CCN1CCN(c2nc(Nc3cc(OC)ccc3OC)nc(Nc3cc(OC)ccc3OC)n2)CC1 | 12.3% (inactive)
O=C(COC(=O)[C@H](Cc1ccccc1)NC(=O)c1cccs1)Nc1cc(F)ccc1F | 31.4% (active)
CCn1c2ccccc2c2cc(NC(=O)C/C(C)=N/NC(=O)c3ccccc3N)ccc21 | 28.8% (active)
O=C(O)CN1C(=O)CC(Cc2ccccc2)C1=O (stereo not given) | -3.51% (inactive)
CCOc1ccc(S(=O)(=O)NCc2ccc3c(c2)OCO3)cc1C | 3.78% (inactive)
Cc1ccc(NC(=O)Cn2c(=O)n(CCC(=O)NC3CCN(Cc4ccccc4)CC3)c(=O)c3ccccc32)cc1 | 8.52% (inactive)
O=C(Nc1ccc(S(=O)(=O)Nc2nccs2)cc1)c1cccc(S(=O)(=O)N2CCOCC2)c1 | 13.1% (inactive)
CCC(=O)Nc1ccc(S(=O)(=O)NCC2CCCO2)cc1 (stereo not given) | 6.76% (inactive)
C=CCOC(=O)C1=C(C)N=C2SCCC(=O)N2C1/C=C/c1ccccc1OC (stereo not given) | 6.17% (inactive)
O=C1NC(c2ccccc2)CCC1(Cl)Cl (stereo not given) | 3.93% (inactive)
CCOC(=O)N1CCN(C(=O)c2ccccc2N(Cc2ccccc2)S(=O)(=O)c2ccc(OC)cc2)CC1 | -11% (inactive)
CC(=O)c1cccc(NC(=O)C2CCCN(S(=O)(=O)c3cccc4nonc34)C2)c1 (stereo not given) | 0.67% (inactive)
COc1ccc(-n2nc(C(=O)NCC(=O)N3CCN(c4ccccc4OC)CC3)c3ccccc3c2=O)c(OC)c1 | 1.93% (inactive)
CCCS(=O)(=O)NC(=O)C1(C)CCCN(C(=O)c2cc(C)on2)C1 (stereo not given) | 10.6% (inactive)
CCOC(=O)C(CC)Sc1ncnc2c1nnn2-c1ccc(F)cc1 (stereo not given) | 9.91% (inactive)
CC(CNc1ccc([N+](=O)[O-])c2cccnc12)Nc1c([N+](=O)[O-])cc(C(F)(F)F)cc1[N+](=O)[O-] (stereo not given) | 7.59% (inactive)
COc1ccc(-c2nc3n(c(=O)c2C#N)CCS3)c(OC)c1 | 30.9% (active)
O=C(CSc1nc2ccccc2c(=O)[nH]1)Nc1nc(-c2ccc(Br)cc2)cs1 | 10% (inactive)
CC1(C)C(c2cccs2)=[N+]([O-])C2(CCCCC2=O)N1O (stereo not given) | 29.8% (active)

Structure (SMILES) | inhibition
Cc1cccc(CN2CCC(CNC(=O)Nc3ccc(F)c(Cl)c3)CC2)c1 | 1.8% (inactive)
COc1ccc(CCCNC(=O)C2Cc3c(-c4cccc(C(N)=O)c4)ccnc3O2)cc1 (stereo not given) | 2.69% (inactive)
CCOC(=O)c1cc(C)nc(S(C)(=O)=O)c1C#N | 38.7% (active)
CCOC(=O)c1c(-c2ccccc2)oc2cc(Br)c(O)c(C=O)c12 | 93% (active)
CCCS(=O)(=O)NC(=O)C1(C)CCCN(C(=O)c2ccnc(Cl)c2)C1 (stereo not given) | -1.37% (inactive)
Cc1csc(CN(C)C(=O)CC2C(=O)NCCN2CC(C)(C)C)n1 (stereo not given) | 4.33% (inactive)
COc1ccc(/C=N/OCC(=O)N(Cc2ccccc2)c2ccccc2C(=O)O)cc1 | 32.2% (active)
CC12CCC(=O)C=C1CCC1C2C(O)CC2(C)C1CCC2(O)C(O)CO (stereo not given) | 1.23% (inactive)
CCCC(NC(=O)c1ccccc1)c1nc2ccccc2n1Cc1ccc(C(=O)OC)o1 (stereo not given) | -3.45% (inactive)
CCOC(=O)N1CCN(Cc2nnc(-c3ccccc3Cl)o2)CC1 | 2.09% (inactive)
CCOc1ccccc1Oc1cn[nH]c1-c1ccc(OC)cc1O | 2.19% (inactive)
CCOc1ccc(CCNC(=O)CN2C(=O)NC3(CCc4ccccc43)C2=O)cc1OCC (stereo not given) | 7.52% (inactive)
CC1C(C)N(C(=O)CCl)c2ccccc2N1C(=O)CCl (stereo not given) | -4% (inactive)
COC(=O)C[C@H]1C[C@@H]2c3cc(N(C)C)ccc3O[C@@H]2[C@H](CO)O1 | 13% (inactive)
O=C(NCc1ccccc1)C1=C[C@@H](C2CCCCC2)C[C@@H](OCc2ccc(CO)cc2)O1 | 4.66% (inactive)
CC(C)(C)C1CCC(OC(=O)CCC(=O)Nc2ccccc2)CC1 (stereo not given) | 2.76% (inactive)
Cc1ccc(Nc2cc(C)nc3c(C)ccc([N+](=O)[O-])c23)cc1 | -5.69% (inactive)
CN(C)CCN1CCN(c2cc(-c3cccc(Cl)c3)nc3ccnn23)CC1 | 3.3% (inactive)
Cc1ccc2c(cnn2C(=O)CCC(=O)NC2CCCC2)c1 | -3.58% (inactive)
Cc1ccc(S(=O)(=O)CCC(=O)OCc2ccccc2)cc1 | 3.4% (inactive)
COC(=O)[C@@H](Cc1ccccc1)NC(=O)NCCc1ccccc1 | 23.7% (inactive)
COc1ccc(-c2n[nH]c(C)c2-c2ccccc2OC)c(O)c1 | 29.1% (active)
COc1ccc(NS(=O)(=O)c2ccc(C)c(C(=O)NNC(=O)c3csc(N4CCOCC4)n3)c2)cc1 | -2.21% (inactive)
O=S(=O)(NCc1ccco1)c1cnc(Cl)c(Cl)c1 | 44.9% (active)

Structure (SMILES) | inhibition
COc1ccc2oc(N)c(C=O)c(=O)c2c1 | 37.6% (active)
COc1ccc(CCNC(=O)CSCc2ccc(Br)cc2)cc1OC | 1.08% (inactive)
CCCCCOc1ccc(/C=C/C(=O)NCCc2nc3ccccc3[nH]2)cc1OC | 6.2% (inactive)
O=C(Nc1ccccc1)c1nnsc1S(=O)(=O)c1ccc(Cl)cc1 | 22.3% (inactive)
COc1cc(OC)cc(-c2sc3ccc(OC)cc3c2-c2ccc3cc[nH]c3c2)c1 | 13% (inactive)
Cc1nn(Cc2ccc(F)cc2)c(C)c1NC(=O)c1noc2c1CCc1ccccc1-2 | 10.4% (inactive)
COc1ccc(OC)c(S(=O)(=O)Nc2c(C)nn(C)c2C)c1 | -0.88% (inactive)
[O-][n+]1onc2c1CCc1[nH]c(-c3ccccc3)nc1-2 | 2.02% (inactive)
COc1cccc(NC(=O)Cn2c3ccccc3c3nc4n(c(=O)c32)CCS4)c1 | 19.8% (inactive)
Cc1nc2ccccc2c(=O)n1NC(=O)c1ccc(Cl)c([N+](=O)[O-])c1 | 49% (active)
CC(C)Cc1nc(N2CCOCC2)c(C#N)c2c1CCC2 | 8.79% (inactive)
COc1ccc(S(=O)(=O)NC(=O)C2(C)CCN2C(=O)c2ccccc2CCc2ccccc2)cc1 (stereo not given) | -3.11% (inactive)
CC(C)(C)OC(=O)N1CCC(NC(=O)c2[nH]cnc2C(=O)N[C@@H](Cc2ccccc2)C(=O)OCc2ccccc2)CC1 | 35.5% (active)
COc1ccc(N2C(=O)CC(N3CCC(C(N)=O)CC3)C2=O)cc1 (stereo not given) | 5.05% (inactive)
Brc1c(CSc2nncc3ccccc23)nc2ccccn12 | 0.34% (inactive)
Cn1c(SCc2ccc(F)cc2)nnc1-c1ccncc1 | 0.33% (inactive)
COc1ccc2oc(=O)cc(CN3CCOCC3)c2c1 | 5.75% (inactive)
CN(C)/C(CN1CCCCC1)=C1\N=C(c2ccccc2)OC1=O | 7.27% (inactive)
CCOC(=O)CSc1nc(N2CCOCC2)c2c(c1C#N)CC(C(C)C)OC2 (stereo not given) | 28.7% (active)
Cn1cccc1C1(C(F)(F)F)NCCNC1=O (stereo not given) | 1.67% (inactive)
CN(CC(=O)NCCc1ccccn1)S(=O)(=O)c1ccc(Cl)cc1 | 30.3% (active)
O=C(Nc1nnc(Cc2ccccc2)s1)c1cnccn1 | 20.4% (inactive)
C[C@H]([C@@H](O)[C@@H](O)[C@@H](C)C(C)(C)C)[C@H]1CC[C@H]2C3CC[C@H]4C[C@H](OS(=O)(=O)O)[C@@H](OS(=O)(=O)O)C[C@]4(C)[C@H]3CC[C@]12C (stereo not given in full) | 9.52% (inactive)
COc1cccc(-c2cc(NC(C)=O)c3ncc(-c4cccc(C(C)=O)c4)n3c2)c1 | 8.07% (inactive)

Structure (SMILES) | inhibition
COC(=O)c1ccc(Sc2ccc(F)cc2)c(N)c1 | -11.2% (inactive)
COc1ccccc1CC(=O)Nc1ccc(F)cc1F | 28.9% (active)
CN(c1ccccc1)S(=O)(=O)c1ccc(NC(=O)COc2ccccc2)cc1 | -6.55% (inactive)
Cc1ccc(C)c(N2CCN(C(=O)CCc3nc(-c4cccc(C(F)(F)F)c4)no3)CC2)c1 | -2.59% (inactive)
C=CCn1c2ccccc2c2nnc(SCc3[nH]c(=O)[nH]c3C(=O)CCCCC(=O)OCC)nc21 | -12.2% (inactive)
Cc1ccc(S(=O)(=O)N2CCCC2C(=O)NCc2ccco2)cc1 (stereo not given) | -0.46% (inactive)
COC(=O)[C@]1(CC(C)C)N[C@H](c2ccc(SC3CCCCC3)cc2)[C@@H]2C(=O)N(C)C(=O)[C@@H]21 | 4.32% (inactive)
CC(=O)C1(C)N(O)C(C)(C)C(c2cccs2)=[N+]1[O-] (stereo not given) | -4.35% (inactive)
Cc1nnc(SCC(=O)N2CCOCC2)[nH]c1=O | 2.07% (inactive)
O=C(CSc1nc2ccc(Nc3nc(N4CCOCC4)nc(N4CCOCC4)n3)cc2s1)NCc1ccco1 | 29.5% (active)
CCOCc1nnc(NC(=O)CCS(=O)(=O)Cc2ccccc2)s1 | 4.21% (inactive)
COC(=O)COc1ccc(C2NC(=O)NC(C)=C2C(=O)NCc2ccccc2)cc1OC (stereo not given) | 21.9% (inactive)
O=C(NCc1cccnc1)c1cc(S(=O)(=O)N2CCOCC2)c(Cl)cc1Cl | 2.73% (inactive)
Cc1cccc(-c2nc3c(c(SCC(=O)N4CCOCC4)n2)CCCC3)c1 | 3.91% (inactive)
Cc1coc2cc3oc(=O)c(CCC(=O)O)c(C)c3cc12 | 4.19% (inactive)
Cc1ccc(C)c(NC2=NCC(=O)N2c2ccc3c(c2)OCCO3)c1 | -2.27% (inactive)
CCOc1ccc(Nc2nc(Cl)nc(N3CCN(c4ccc(OC)cc4)CC3)n2)cc1 | 29.1% (active)
CCN(CC)S(=O)(=O)c1ccc(Cl)c(C(=O)NCCN2CCOCC2)c1 | -2.31% (inactive)
COc1ccccc1NC(=O)/C=C/C(N)=O | 21% (inactive)
COC(=O)c1ccccc1NC(=O)Cc1ccccc1OC | 18.4% (inactive)
CCN1CCN(C(=O)CN(C)S(=O)(=O)c2ccc(OC)cc2)CC1 | 9.54% (inactive)
O=C1CCC(=O)N(c2ccccc2)N1 | 22.5% (inactive)
O=C(CSc1nc(Nc2ccccc2)nc(N2CCOCC2)n1)Nc1cc(Cl)ccc1O | -4.1% (inactive)
